Each block holds one compound with its values, some of them ahead of it.
Key:
Canis familiaris [1] = species: Canis familiaris; experiment: Maximum Percent change from control in the rate of rise of phase 0 of the action potential at 30 uM concentration on Canine Purkinje fibers.; design: species or system Canis lupus familiaris, Purkinje fiber; details: dog, in vitro
In short: (§1)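 Isolated canine Purkinje fibers were superfused with physiological saline gassed with 95% O2/5% CO2 (pH 7.35–7.40) at 36 ± 0.5 °C. Paced at 1.0 Hz with 2-ms pulses at twice diastolic threshold. After up to 1 h stabilization, compounds were tested over 10^-8 to 10^-3 M, 30 min per concentration, one compound per fiber, with vehicle controls. Intracellular microelectrodes (3 M KCl) recorded Vmax and APD95; maximum percent change from control is reported with its concentration.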

Canis familiaris [2] = species: Canis familiaris; experiment: Percent change from control in the rate of rise of phase 0 of the action potential at 10 uM concentration on Canine Purkinje fibers.; design: species or system Canis lupus familiaris, Purkinje fiber; details: dog, in vitro
Canis familiaris [3] = species: Canis familiaris; experiment: Maximum Percent change from control in the rate of rise of phase 0 of the action potential at 10 uM concentration on Canine Purkinje fibers.; type: functional, Canis lupus familiaris, Purkinje fiber; details: dog, in vitro; in short: as §1
Cavia porcellus [4] = species: Cavia porcellus; experiment: Concentration of compound which gives a 20% decrease in contractile force was tested from individual experiments on papillary muscle of guinea pig, activity was expressed as EC-20.; type: functional; details: Muscle tissue
In short: (§2)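 Contractile force measured in an isolated cardiac muscle preparation. Value is the concentration giving a 20% decrease in force of contraction. NR marks that this decrease was not reached. Values come from individual experiments; for N ≥ 3, the mean is given with the range.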

Canis familiaris [5] = species: Canis familiaris; experiment: Percent change from control in conduction time (CT) at uM concentration tested on Canine ventricular muscle fibre.; M is minimal(<10% change in CT); type: functional; details: Canis lupus familiaris; Muscle tissue
In short: (§3)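 Canine right ventricular papillary muscle strips were superfused at 36 ± 0.5 °C with saline gassed with 95% O2/5% CO2. Diastolic threshold was found with 2-ms stimuli at 4000 ms cycle length, then pacing at 4× threshold for 60 min equilibration. FRP was measured at 1000 ms cycle length by S1-S2 premature stimulus after every tenth S1. Conduction time came from a bipolar electrogram. Various compound concentrations were tested, one compound per strip, with vehicle controls. Percent change from control was taken at 10 µM, or the maximum change with its concentration; for N ≥ 3, mean with range.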

Canis familiaris [6] = species: Canis familiaris; experiment: Maximum percent change in repolarization at 10 uM concentration on Canine Purkinje fibers.; type: functional, Canis lupus familiaris, Purkinje fiber; in short: as §1
Canis familiaris [7] = species: Canis familiaris; experiment: Maximum percent change in functional refractory period (FRP) at 1 uM on Canine ventricular muscle fibre.; design: species or system Canis lupus familiaris, Muscle tissue; in short: as §3
Canis familiaris [8] = species: Canis familiaris; experiment: Percent change from control in the functional refractory period (FRP) at 10 uM conc. on Canine ventricular muscle fibre.; design: species or system Canis lupus familiaris, Muscle tissue; in short: as §3
Canis familiaris [9] = species: Canis familiaris; experiment: Maximum percent change in conduction time (CT) at 100 uM concentration tested on Canine ventricular muscle fibre; type: functional, Canis lupus familiaris, Muscle tissue; in short: as §3
Canis familiaris [10] = species: Canis familiaris; experiment: Maximum percent change in repolarization at 100 uM concentration on Canine Purkinje fibers.; type: functional, Canis lupus familiaris, Purkinje fiber; in short: as §1
Canis familiaris [11] = species: Canis familiaris; experiment: Percent change in repolarization at 10 Purkinje fibers.; value ranges from 5-16; type: functional, Canis lupus familiaris, Purkinje fiber
In short: (§4)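 Canine Purkinje fibers were held in oxygenated (95% O2–5% CO2) physiological saline, pH 7.35–7.40, at 36 ± 0.5 °C and paced at 1.0 Hz with 2-ms pulses at twice diastolic threshold. Intracellular microelectrodes (3 M KCl) recorded Vmax and APD95 simultaneously. After up to 1 h of stabilization, compounds were tested from 10^-8 to 10^-3 M with 30 min per concentration. One compound per fiber, with vehicle controls. For N ≥ 3, values are the mean with the range.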

Canis familiaris [12] = species: Canis familiaris; experiment: Percent change in repolarization at 10 Purkinje fibers.; value ranges from -5 - 5; type: functional, Canis lupus familiaris, Purkinje fiber; in short: as §4
Canis familiaris [13] = species: Canis familiaris; experiment: Maximum percent change in conduction time (CT) at 10 uM concentration tested on Canine ventricular muscle fibre; type: functional, Canis lupus familiaris, Muscle tissue; in short: as §3
Canis familiaris [14] = species: Canis familiaris; experiment: Maximum percent change in repolarization at 30 uM concentration on Canine Purkinje fibers.; type: functional, Canis lupus familiaris, Purkinje fiber; in short: as §1
Canis familiaris [15] = species: Canis familiaris; experiment: Percent change from control in the rate of rise of phase 0 of the action potential at 10 uM concentration on Canine Purkinje fibers.; value ranges from -13 - -2; type: organism-based, Canis lupus familiaris, Purkinje fiber; details: dog, in vitro
Canis familiaris [16] = species: Canis familiaris; experiment: Maximum Percent change from control in the rate of rise of phase 0 of the action potential at 100 uM concentration on Canine Purkinje fibers.; type: Canis lupus familiaris, Purkinje fiber; details: dog, in vitro; in short: as §1
Canis familiaris [17] = species: Canis familiaris; experiment: Maximum percent change in functional refractory period (FRP) at 100 uM on Canine ventricular muscle fibre.; value ranges from 5-18; design: species or system Canis lupus familiaris, Muscle tissue; in short: as §3
Canis familiaris [18] = species: Canis familiaris; experiment: Percent change in conduction time (CT) at 10 uM concentration tested on Canine ventricular muscle fibre; value ranges from -14-6; type: functional, Canis lupus familiaris, Muscle tissue
Canis familiaris [19] = species: Canis familiaris; experiment: Percent change from control in the functional refractory period (FRP) at 10 uM conc. on Canine ventricular muscle fibre.; value ranges from -5-3; design: species or system Canis lupus familiaris, Muscle tissue; in short: as §3
Canis familiaris [20] = species: Canis familiaris; experiment: Maximum percent change in conduction time (CT) at 1 uM concentration tested on Canine ventricular muscle fibre; type: functional, Canis lupus familiaris, Muscle tissue; in short: as §3
Cavia porcellus [21] = species: Cavia porcellus; experiment: Concentration of compound ( ) which gives a 20% decrease in contractile force was tested on papillary muscle of guinea pig, activity was expressed as EC-20.; type: functional; details: Muscle tissue; in short: as §2
Canis familiaris [22] = species: Canis familiaris; experiment: Percent change from control in the functional refractory period (FRP) at 10 uM conc. on Canine ventricular muscle fibre.; value ranges from 11-23; design: species or system Canis lupus familiaris, Muscle tissue; in short: as §3
Canis familiaris [23] = species: Canis familiaris; experiment: Maximum percent change in repolarization at 100 uM concentration on Canine Purkinje fibers.; value ranges from 14-20; type: functional, Canis lupus familiaris, Purkinje fiber; in short: as §1
Canis familiaris [24] = species: Canis familiaris; experiment: The maximum Percent change from control in the rate of rise of phase 0 of the action potential at 1 uM concentration on Canine Purkinje fibers.; design: species or system Canis lupus familiaris, Purkinje fiber; details: dog; in short: as §4
Canis familiaris [25] = species: Canis familiaris; experiment: Percent change from control in conduction time (CT) at 10 uM concentration tested on Canine ventricular muscle fibre.; value ranges from -11.0-0; type: functional, Canis lupus familiaris, Muscle tissue; in short: as §3
Canis familiaris [26] = species: Canis familiaris; experiment: The maximum Percent change from control in the rate of rise of phase 0 of the action potential at 100 uM concentration on Canine Purkinje fibers.; design: species or system Canis lupus familiaris, Purkinje fiber; details: dog; in short: as §4
Canis familiaris [27] = species: Canis familiaris; experiment: Maximum percent change in conduction time (CT) at 0.1 uM concentration tested on Canine ventricular muscle fibre; type: functional, Canis lupus familiaris, Muscle tissue; in short: as §3
Canis familiaris [28] = species: Canis familiaris; experiment: Maximum percent change in functional refractory period (FRP) at 10 uM on Canine ventricular muscle fibre.; design: species or system Canis lupus familiaris, Muscle tissue; in short: as §3
Canis familiaris [29] = species: Canis familiaris; experiment: The maximum percent change in action potential (Vmax ) at concentration observed (0.1 uM ) was tested on Canine Purkinje fibers.; design: species or system Canis lupus familiaris, Purkinje fiber; details: dog, in vitro; in short: as §4
Canis familiaris [30] = species: Canis familiaris; experiment: Percent change in repolarization at 10 Purkinje fibers; value ranges from -3.0-7.0.; type: functional, Canis lupus familiaris, Purkinje fiber; in short: as §4
Canis familiaris [31] = species: Canis familiaris; experiment: Maximum percent change in functional refractory period (FRP) at 100 uM on Canine ventricular muscle fibre.; design: species or system Canis lupus familiaris, Muscle tissue; in short: as §3
Canis familiaris [32] = species: Canis familiaris; experiment: Percent change from control in the rate of rise of phase 0 of the action potential at 10 uM concentration on Canine Purkinje fibers.; value ranges from 0-2; design: species or system Canis lupus familiaris, Purkinje fiber; details: dog, in vitro

Vmax (Canis familiaris [1]): -13%
Vmax (Canis familiaris [2]): -7%
Vmax (Canis familiaris [3]): -13%
SMILES: CCN(CC)CCCNC(=O)c1cc2ccccc2[nH]1
EC20 (Cavia porcellus [4]): 26 µM
CT (Canis familiaris [5]): Minimal
APD95 (Canis familiaris [6]): 16%
FRP (Canis familiaris [7]): 5%
FRP (Canis familiaris [8]): 5%
CT (Canis familiaris [9]): -11%
APD95 (Canis familiaris [10]): -14%
APD95 (Canis familiaris [11]): 9.6%

Vmax (Canis familiaris [1]): -19%
Vmax (Canis familiaris [15]): -7%
Vmax (Canis familiaris [16]): -35%
SMILES: CCN(CC)CCNC(=O)c1cc2cccc(O)c2[nH]1
APD95 (Canis familiaris [12]): 0.7%
CT (Canis familiaris [13]): -14%
APD95 (Canis familiaris [14]): -9%
APD95 (Canis familiaris [6]): 5%
FRP (Canis familiaris [17]): 10%
CT (Canis familiaris [9]): 16%
APD95 (Canis familiaris [10]): -28%
CT (Canis familiaris [18]): -3.3%
FRP (Canis familiaris [19]): -1%
CT (Canis familiaris [20]): -3%
EC20 (Cavia porcellus [21]): 30 µM

Vmax (Canis familiaris [24]): 2%
Vmax (Canis familiaris [26]): 5%
Vmax (Canis familiaris [29]): 6%
Vmax (Canis familiaris [32]): 1%
SMILES: CCN(CC)CCNC(=O)c1ccc(NC(C)=O)cc1 [ACECAINIDE]
FRP (Canis familiaris [22]): 16.8%
APD95 (Canis familiaris [23]): 16.3%
CT (Canis familiaris [25]): -9.7%
CT (Canis familiaris [27]): -11%
FRP (Canis familiaris [28]): 23%
APD95 (Canis familiaris [30]): 3%
FRP (Canis familiaris [31]): 31%
CT (Canis familiaris [9]): 6%
CT (Canis familiaris [20]): -9%

Reference: ChEMBL document CHEMBL1124429, “Heterocyclic analogues of benzamide antiarrhythmic agents” (J Med Chem, 1989)
